Source: PubChem BioAssay
This is one part of a sample in which hits are shown more often than they occur.
T cruzi HTS: inhibitors of intracellular Trypanosoma cruzi | actives 4.9% (n = 22,000) | intracellular Trypanosoma cruzi in host cells, plate reader | activity score (inhibition), % at 5.01 µM; in the data active = activity score above about 55%;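 also: parasites and compound incubated about four days before reading; 0% = median of neutral control wells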
YB-1 expr inh: YB-1 expression inhibition; U2OS, qRT-PCR YB-1 vs CDIP delta delta Cp, 16 h; active compounds read high; zero = DMSO, each unit about twofold; actives 0.37% (n = 30,000); delta delta Cp (YB-1 minus CDIP) (test concentration not listed); AID 434959;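 active = delta delta Cp rounded down to an integer at or above 3, about 3 SD of DMSO wells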;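 also: higher means less YB-1 transcript or more CDIP transcript relative to DMSO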
INS-1E rescue: INS-1E beta cell protection from cytokine death. actives 0.1% (n = 20,000). protection from cytokine-induced ATP loss, % at 10 µM. INS-1E cytokine-induced death, ATP luminescence, 48 h; normalised: neutral wells 0, positive control 100;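 active = mean replicate protection from cytokine-induced ATP loss at least 50% and at least 75% of replicates each reaching 50%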
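Assay system: INS-1E rat cells / Quantity: 8000 cells per well / Medium: RPMI without phenol red, 5% FBS / Probe or stimulus: three-cytokine cocktail (IFN-γ, TNF-α, IL-1β) / Dosing: one compound concentration, pin transfer / Timing: 48 h co-treatment, 10 min post-lysis read / Technique: CellTiter-Glo luminescence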
Starred values were filed as active, the others as inactive; ? = inconclusive; . = no result given.

SMILES	T cruzi HTS	YB-1 expr inh	INS-1E rescue
C[C@@H]1CCCCO[C@@H](CN(C)CC2CC2)[C@@H](C)CN([C@H](C)CO)C(=O)c2cc(NC(=O)Nc3ccc4c(c3)OCO4)ccc2O1	9	-0.0067	-4
C[C@@H]1CN([C@H](C)CO)C(=O)c2cccc(NC(=O)c3ccc(-c4nccs4)cc3)c2O[C@@H]1CN(C)Cc1ccc(C(=O)Nc2ccccc2N)cc1	81*	-0.46	?
C[C@H]1CN([C@@H](C)CO)C(=O)c2cccc(NC(=O)Nc3cccc4ccccc34)c2O[C@H]1CN(C)Cc1ccc(-c2ccccc2)cc1	40	-0.05	-18
C[C@H]1CN([C@@H](C)CO)C(=O)c2cccc(NC(=O)Nc3cccc4ccccc34)c2O[C@H]1CN(C)C(=O)Nc1ccc(C(F)(F)F)cc1	63*	0.0057	-29
COc1ccc(S(=O)(=O)Nc2ccc3c(c2)C(=O)N([C@@H](C)CO)C[C@H](C)[C@H](CN(C)S(C)(=O)=O)O3)cc1	-2	0.56	.
O=C(CCCCCCC(=O)Nc1ccccc1O)N/N=C/c1cccc(O)c1	-3	-0.35	-2
C[C@H](CO)N1C[C@H](C)[C@H](CN(C)C)Oc2ncc(-c3ccccc3)cc2C1=O	63*	-0.053	.
O=C(NO)c1ccc(C(=O)N/N=C/c2cccc(Br)c2)cc1	-7	-1.1	-7
C[C@@H]1CCCCO[C@@H](CN(C)Cc2ccc3c(c2)OCO3)[C@@H](C)CN([C@H](C)CO)C(=O)c2cc(NC(=O)Nc3ccc(F)cc3)ccc2O1	43	0.36	7
C[C@H]1CN([C@@H](C)CO)C(=O)c2cccc(NC(=O)CCCCCC(=O)Nc3ccccc3N)c2O[C@H]1CN(C)Cc1ccc(Cl)c(Cl)c1	70*	-0.95	9
CC(C)NC(=O)Nc1cccc2c1O[C@H](CN(C)Cc1ccc(C(=O)Nc3ccccc3N)cc1)[C@H](C)CN([C@@H](C)CO)C2=O	52	-0.0081	28
C[C@@H]1CCCCO[C@@H](CN(C)C(=O)C2CCCCC2)[C@@H](C)CN([C@H](C)CO)C(=O)c2cc(NC(=O)Nc3ccc(F)cc3)ccc2O1	2	0.21	-2
COc1ccc(S(=O)(=O)Nc2ccc3c(c2)CC(=O)N([C@H](C)CO)C[C@@H](C)[C@H](CN(C)Cc2ccc(Cl)c(Cl)c2)O3)cc1	70*	-0.15	-21
C/C(=C\CC[C@@H](C)[C@H]1CC(O)[C@@]2(C)C3CC[C@H]4C(C)(C)[C@@H](O[C@@H]5OC(COC6OC(CO)C(O)C(O)C6O)C(O)C(O)C5O)CC[C@@]45C[C@@]35CC(O)[C@]12C)C(=O)OC1OC(CO)C(O)C1O (some centres undefined)	.	-0.35	.
CCOC(=O)c1cnn(C(=O)Cc2cccc(OC)c2)c1N	.	5.2*	.
C[C@H]1CN([C@@H](C)CO)C(=O)Cc2cc(NC(=O)Nc3ccccc3)ccc2O[C@H]1CN(C)Cc1ccc(C(=O)Nc2ccccc2N)cc1	69*	-0.42	12
C[C@H]1CN([C@@H](C)CO)C(=O)c2cc(NC(=O)Nc3ccc(C(F)(F)F)cc3)ccc2O[C@@H]1CN(C)S(=O)(=O)c1ccc(F)cc1	6	0.47	-7
C[C@H](CO)N1C[C@H](C)[C@H](CN(C)Cc2cccc(C(F)(F)F)c2)Oc2ncc(-c3ccc(F)cc3)cc2C1=O	59*	0.35	.
C[C@H](CO)N1C[C@H](C)[C@H](CN(C)Cc2ccc(-c3ccccc3)cc2)Oc2ccc(NS(=O)(=O)c3ccc(Cl)cc3)cc2C1=O	56*	-0.18	-3
C[C@@H]1CN([C@@H](C)CO)C(=O)c2cccc(NC(=O)c3nc4ccccc4s3)c2O[C@@H]1CN(C)S(=O)(=O)c1ccccc1	60*	0.36	-40
CCCC(O)C#Cc1cnc2c(c1)C(=O)N([C@H](C)CO)C[C@H](C)[C@H](CN(C)Cc1ccccc1)O2 (some centres undefined)	21	0.058	.
C[C@H](CO)N1C[C@H](C)[C@H](CN(C)S(=O)(=O)c2ccc(F)cc2)Oc2c(NC(=O)c3nc4ccccc4s3)cccc2C1=O	61*	1.3	-37
C[C@@H]1CN([C@H](C)CO)C(=O)Cc2cc(NS(=O)(=O)c3ccccc3)ccc2O[C@H]1CN(C)Cc1ccc(C(F)(F)F)cc1	11	-0.13	-6
COc1cc(C2OCC3C(c4cc(OC)c5c(c4)OCO5)OCC23)cc(OC)c1OC (centres undefined)	.	0.86	.
C=CC[C@@]12N=C(c3ccc(OCCCO)cc3)O[C@@H]1c1ccccc1N(CCS(=O)(=O)c1ccccc1)C2=O	.	0.18	.
SMILES	T cruzi HTS	YB-1 expr inh	INS-1E rescue
C[C@@H]1CN([C@@H](C)CO)C(=O)Cc2cc(NC(=O)Cc3ccccc3)ccc2O[C@@H]1CN(C)Cc1ccc(C(=O)Nc2ccccc2N)cc1	77*	-0.0032	-14
CC(C)NC(=O)Nc1cccc2c1O[C@@H](CN(C)Cc1ccc(C(=O)Nc3ccccc3N)cc1)[C@@H](C)CN([C@@H](C)CO)C2=O	27	-0.42	-15
C[C@@H]1CN([C@H](C)CO)C(=O)Cc2cc(NC(=O)CCCCCC(=O)Nc3ccccc3N)ccc2O[C@@H]1CN(C)Cc1ccncc1	-28	-0.24	8
O=C(N/N=C/c1cc(Br)c(O)c(Br)c1)c1ccccn1	-13	0.2	7
C[C@@H]1CN([C@@H](C)CO)C(=O)Cc2cc(NS(=O)(=O)c3ccc(F)cc3)ccc2O[C@@H]1CN(C)Cc1ccc(Oc2ccccc2)cc1	75*	0.14	-25
O=C(N/N=C/c1cccc(Br)c1)c1ccccn1	-6	-0.033	-1
C[C@H](CO)N1C[C@H](C)[C@H](CN(C)S(=O)(=O)c2ccc(F)cc2)Oc2ccc(NC(=O)c3ccncc3)cc2CC1=O	26	-0.7	-3
C[C@@H]1CN([C@@H](C)CO)C(=O)c2cccc(NS(=O)(=O)c3cn(C)cn3)c2O[C@H]1CN(C)Cc1ccc(C(=O)O)cc1	-18	0.42	11
C[C@@H]1CCCCO[C@H](CN(C)Cc2ccc3c(c2)OCO3)[C@@H](C)CN([C@H](C)CO)C(=O)c2cc(NC(=O)Nc3ccc4c(c3)OCO4)ccc2O1	1	0.24	6
C[C@@H]1CN([C@@H](C)CO)C(=O)c2cc(NS(=O)(=O)c3ccc(F)cc3)ccc2O[C@H]1CN(C)Cc1ccc(C(=O)Nc2ccccc2N)cc1	57*	0.15	-5
C[C@H](CO)N1C[C@H](C)[C@H](CN(C)C(=O)Nc2ccc3c(c2)OCO3)Oc2ncc(-c3cccc(F)c3)cc2C1=O	-15	0.28	.
CC1(C)CC(=O)C2=C(C1)OC(N)=C(C#N)C21C(=O)N(CO)c2ccccc21 (centres undefined)	.	-0.11	.
COc1c(OC/C=C(\C)CC2C=C(C)C(=O)O2)ccc2ccc(=O)oc12 (centres undefined)	.	-0.37	.
C[C@@H]1CN([C@@H](C)CO)C(=O)c2cccc(NC(=O)c3ccncc3)c2O[C@H]1CN(C)C(=O)Nc1cccc2ccccc12	9	0.05	12
O=C(CCCCCC(=O)Nc1ccccc1O)N/N=C/c1cc(Br)cc([N+](=O)[O-])c1O	33	-0.54	-27
